Data reported in ChEMBL document CHEMBL4368872, “Synthesis and anticonvulsant activity of phenoxyacetyl derivatives of amines, including aminoalkanols and amino acids” (Medchemcomm, 2018).
The source made the active and inactive calls. The calls are words filed in the database; no cut-off is given here.

Experiments:
[1] = system: Mus musculus; test: Anticonvulsant activity in CF-1 mouse model of subcutaneous pentylenetetrazole-induced seizure assessed as reduction in convulsions at 30 mg/kg, ip measured at 0.5 hrs post dose; type: functional, organism-based
Summary of the method: (§1)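 Mice dosed i.p., then given pentylenetetrazole 85 mg/kg in 0.9% NaCl s.c. into the posterior midline of the neck. Seizures watched for at least 30 min. Scored as protected / tested at 0.5 and 4 h.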

[2] = system: Mus musculus; test: Anticonvulsant activity in CF-1 mouse model of subcutaneous pentylenetetrazole-induced seizure assessed as reduction in convulsions at 300 mg/kg, ip measured at 0.5 hrs post dose; type: functional, organism-based; summary of the method: as §1
[3] = system: Salmonella typhimurium; test: Antimutagenic activity against Salmonella typhimurium TA1535 assessed as inhibition of NaN3-induced mutation at 50 ug/plate preincubated for 30 mins followed by top agar addition and measured after 48 hrs in presence of liver S9 fraction by Ames test relative to control; type: organism-based; conditions: salmonella enterica subsp. enterica serovar typhimurium, s9, 48 h
[4] = system: Mus musculus; test: Anticonvulsant activity in CF-1 mouse model of maximal electroshock-induced seizure assessed as suppression of tonic hind limb extension at 300 mg/kg, ip measured at 0.5 hrs post dose; type: functional, organism-based
Summary of the method: (§2)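 Mice dosed i.p. and given maximal electroshock at 50 mA. Read-out is protection, reported as number protected / number tested at 0.25, 0.5, 1 and 4 h after dosing.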

[5] = Neurotoxicity in Sprague-Dawley rat at 30 mg/kg, po measured after 2 hrs by rotarod test; type: toxicity, organism-based; conditions: in vivo
Summary of the method: (§3)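 Rat neurotoxicity after i.p. or p.o. dosing was scored as animals impaired / animals tested at each time point. For p.o. dosing, TD50 was obtained by probit analysis.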

[6] = Neurotoxicity in CF-1 mouse at 100 mg/kg, ip measured after 1 hr by rotarod test; type: toxicity, organism-based; conditions: in vivo
Summary of the method: (§4)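 Mice dosed i.p. were placed on a 1 in. knurled rod turning at 6 rpm. Toxicity was scored as failure to keep balance for at least 1 min, i.e. falling off three or more times. Results are reported as animals showing toxicity / animals tested at each time point.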

[7] = Half life in rat liver microsomes at 20 uM preincubated for 15 mins followed by NADPH generating system addition and measured by LC-MS/MS analysis; type: ADME, Microsome
Summary of the method: (§5)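 Test compound at 20 µM preincubated 15 min with male rat liver microsomes (0.4 mg ml⁻¹) in 100 mM potassium phosphate, pH 7.4. Started with NADP⁺ (3.4 mM), glucose 6-phosphate (7.7 mM) and G6PDH (0.6 U ml⁻¹). Run 5–60 min at 37 °C in duplicate, stopped with cold perchloric acid plus internal standard, supernatant analysed by LC-MS/MS. Half-life and Cl_int derived by literature methods.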

[8] = Neurotoxicity in CF-1 mouse at 30 mg/kg, ip measured after 0.5 hrs by rotarod test; type: toxicity, organism-based; conditions: in vivo; summary of the method: as §4
[9] = Intrinsic clearance in rat liver microsomes at 20 uM preincubated for 15 mins followed by NADPH generating system addition and measured after 5 to 60 mins by LC-MS/MS analysis; type: ADME, Microsome; conditions: read-out: CLH; summary of the method: as §5
[10] = Neurotoxicity in CF-1 mouse at 30 mg/kg, ip measured after 4 hrs by rotarod test; type: toxicity, organism-based; conditions: in vivo; summary of the method: as §4
[11] = Neurotoxicity in CF-1 mouse at 100 mg/kg, ip measured after 0.5 hrs by rotarod test; type: toxicity, organism-based; conditions: in vivo; summary of the method: as §4
[12] = Neurotoxicity in CF-1 mouse at 300 mg/kg, ip measured after 4 hrs by rotarod test; type: toxicity, organism-based; conditions: in vivo; summary of the method: as §4
[13] = Mutagenicity in Salmonella typhimurium TA100 assessed as mutagenicity index at 50 to 500 ug/plate preincubated for 30 mins followed by top agar addition and measured after 48 hrs in presence of liver S9 fraction by Ames test; type: toxicity, subcellular; conditions: salmonella enterica subsp. enterica serovar typhimurium, s9, 48 h
Summary of the method: (§6)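 Ames plate incorporation in S. typhimurium TA100 or TA1535, with or without S9. Overnight culture, compound in DMSO (50–500 µg per plate) and buffer or S9 mix preincubated 30 min at 37 °C, then top agar on glucose minimal agar. Incubated 48 h at 37 °C, revertants counted in triplicate. Vehicle negative control; NaN3 (−S9) and 2AA (+S9) positive controls. MI = revertants with compound / negative-control revertants; MI ≥ 2 with dose-response counts as positive.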

[14] = Neurotoxicity in Sprague-Dawley rat at 30 mg/kg, po measured after 4 hrs by rotarod test; type: toxicity, organism-based; conditions: in vivo; summary of the method: as §3
[15] = system: Mus musculus; test: Anticonvulsant activity in CF-1 mouse model of maximal electroshock-induced seizure assessed as suppression of tonic hind limb extension at 100 mg/kg, ip measured at 4 hrs post dose; type: functional, organism-based; summary of the method: as §2
[16] = system: Salmonella typhimurium; test: Antimutagenic activity against Salmonella typhimurium TA100 assessed as inhibition of NaN3-induced mutation at 250 ug/plate preincubated for 30 mins followed by top agar addition and measured after 48 hrs in presence of liver S9 fraction by Ames test relative to control; type: organism-based; conditions: salmonella enterica subsp. enterica serovar typhimurium, s9, 48 h
[17] = system: Salmonella typhimurium; test: Antimutagenic activity against Salmonella typhimurium TA100 assessed as inhibition of NaN3-induced mutation at 50 ug/plate preincubated for 30 mins followed by top agar addition and measured after 48 hrs in presence of liver S9 fraction by Ames test relative to control; type: organism-based; conditions: salmonella enterica subsp. enterica serovar typhimurium, s9, 48 h
[18] = system: Mus musculus; test: Anticonvulsant activity in CF-1 mouse model of maximal electroshock-induced seizure assessed as suppression of tonic hind limb extension at 100 mg/kg, ip measured at 1 hr post dose; type: functional, organism-based; summary of the method: as §2
[19] = system: Mus musculus; test: Anticonvulsant activity in CF-1 mouse model of maximal electroshock-induced seizure assessed as suppression of tonic hind limb extension at 100 mg/kg, ip measured at 0.5 hrs post dose; type: functional, organism-based; summary of the method: as §2
[20] = system: Rattus norvegicus; test: Anticonvulsant activity in Sprague-Dawley rat model of maximal electroshock-induced seizure assessed as suppression of tonic hind limb extension at 30 mg/kg, po measured at 2 hrs post dose; type: functional, organism-based
Summary of the method: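 Rats given 30 mg/kg p.o. and tested by maximal electroshock at 150 mA. Scored as number protected / number tested (4 per group) at 0.25, 0.5, 1, 2 and 4 h after dosing.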

[21] = Neurotoxicity in Sprague-Dawley rat at 100 mg/kg, ip measured after 1 hr by rotarod test; type: toxicity, organism-based; conditions: in vivo; summary of the method: as §3
[22] = system: Salmonella typhimurium; test: Antimutagenic activity against Salmonella typhimurium TA1535 assessed as inhibition of NaN3-induced mutation at 250 ug/plate preincubated for 30 mins followed by top agar addition and measured after 48 hrs in presence of liver S9 fraction by Ames test relative to control; type: organism-based; conditions: salmonella enterica subsp. enterica serovar typhimurium, s9, 48 h
[23] = Mutagenicity in Salmonella typhimurium TA100 assessed as mutagenicity index at 50 to 500 ug/plate preincubated for 30 mins followed by top agar addition and measured after 48 hrs in absence of liver S9 fraction by Ames test; type: toxicity; conditions: salmonella enterica subsp. enterica serovar typhimurium, s9, 48 h; summary of the method: as §6
[24] = system: Mus musculus; test: Anticonvulsant activity in CF-1 mouse model of maximal electroshock-induced seizure assessed as suppression of tonic hind limb extension at 30 mg/kg, ip measured at 4 hrs post dose; type: functional, organism-based; summary of the method: as §2
[25] = system: Mus musculus; test: Anticonvulsant activity in CF-1 mouse model of subcutaneous pentylenetetrazole-induced seizure assessed as reduction in convulsions at 30 mg/kg, ip measured at 4 hrs post dose; type: functional, organism-based; summary of the method: as §1
[26] = Neurotoxicity in CF-1 mouse at 100 mg/kg, ip measured after 4 hrs by rotarod test; type: toxicity, organism-based; conditions: in vivo; summary of the method: as §4
[27] = system: Mus musculus; test: Anticonvulsant activity in CF-1 mouse model of subcutaneous pentylenetetrazole-induced seizure assessed as reduction in convulsions at 300 mg/kg, ip measured at 4 hrs post dose; type: functional, organism-based; summary of the method: as §1
[28] = system: Mus musculus; test: Anticonvulsant activity in CF-1 mouse model of maximal electroshock-induced seizure assessed as suppression of tonic hind limb extension at 30 mg/kg, ip measured at 0.5 hrs post dose; type: functional, organism-based; summary of the method: as §2

Compound: Cc1cccc(C)c1OCC(=O)N[C@H](C)CO
- Activity [1]: inactive
- Activity [2]: inactive
- inhibition (INH) [3]: 29%
- Activity [4]: Active
- Activity [5]: Non-Toxic
- Activity [6]: Non-Toxic
- half-life at 20 µM [7]: 3.04 h
- Activity [8]: Non-Toxic
- microsomal CLint at 20 µM [9]: 9.5 µL/min/mg
- Activity [10]: Non-Toxic
- Activity [11]: Non-Toxic
- Activity [12]: Non-Toxic
- Activity index [13]: 0.7 to 1.7
- Activity [14]: Non-Toxic
- Activity [15]: inactive
- inhibition (INH) [16]: 38%
- inhibition (INH) [17]: 57%
- Activity [18]: inactive
- Activity [19]: inactive
- Activity [20]: inactive
- Activity [21]: Non-Toxic
- inhibition (INH) [22]: 47%
- Activity index [23]: 0.7 to 1.7
- Activity [24]: inactive
- Activity [25]: inactive
- Activity [26]: Non-Toxic
- Activity [27]: inactive
- Activity [28]: inactive

Compound: CCC(O)CNC(=O)COc1c(C)cccc1C (stereo unspecified)
- Activity [1]: inactive
- Activity [2]: inactive
- inhibition (INH) [3]: 42%
- Activity [4]: Active
- Activity [5]: Non-Toxic
- Activity [6]: Non-Toxic
- half-life at 20 µM [7]: 0.507 h
- Activity [8]: Non-Toxic
- microsomal CLint at 20 µM [9]: 57 µL/min/mg
- Activity [10]: Non-Toxic
- Activity [11]: Non-Toxic
- Activity [12]: Non-Toxic
- Activity index [13]: 0.7 to 1.7
- Activity [14]: Non-Toxic
- Activity [15]: inactive
- inhibition (INH) [16]: 11%
- inhibition (INH) [17]: 21%
- Activity [18]: inactive
- Activity [19]: inactive
- Activity [20]: inactive
- Activity [21]: Non-Toxic
- inhibition (INH) [22]: 56%
- Activity index [23]: 0.7 to 1.7
- Activity [24]: inactive
- Activity [25]: inactive
- Activity [26]: Non-Toxic
- Activity [27]: inactive
- Activity [28]: inactive
